Results as given in ChEMBL document CHEMBL1153752, “Hymenopsins A and B and a macrophorin analogue from a fungicolous Hymenopsis sp” (2010).
Active and inactive are the calls of the source. No cut-off for these calls is given here.

What was measured:
Staphylococcus aureus [1] = assay: Antibacterial activity against Staphylococcus aureus ATCC 25923 at 200 ug/disk by disk diffusion method; assay type: functional; conditions: for zone of inhibition at 200 µg/disc: read-out: IZ
How it was run: (§1)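 Standard paper-disk diffusion assay. Test material was loaded at 200 μg/disk, and gentamicin sulfate was run as the standard at 50 μg/disk. The C. albicans assay used the same 200 μg/disk level. The read-out was the diameter of the zone of inhibition in mm.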

Candida albicans [2] = assay: Antifungal activity against Candida albicans ATCC 14053 at 200 ug/disk by disk diffusion method; assay type: functional, organism-based; how it was run: as §1
Aspergillus flavus [3] = assay: Antifungal activity against Aspergillus flavus NRRL 6541 at 200 ug/disk by disk diffusion method; assay type: functional
Fusarium verticillioides [4] = assay: Antifungal activity against Fusarium verticillioides NRRL 25457 at 200 ug/disk by disk diffusion method; assay type: functional
Bacillus subtilis [5] = assay: Antibacterial activity against Bacillus subtilis ATCC 6051 at 200 ug/disk by disk diffusion method; assay type: functional; conditions: for zone of inhibition at 200 µg/disc: read-out: IZ; how it was run: as §1
Staphylococcus aureus [6] = assay: Antibacterial activity against Staphylococcus aureus ATCC 25923 at 50 ug/disk by disk diffusion method; assay type: functional, organism-based; how it was run: as §1
Bacillus subtilis [7] = assay: Antibacterial activity against Bacillus subtilis ATCC 6051 at 50 ug/disk by disk diffusion method; assay type: functional, organism-based; how it was run: as §1
Aspergillus flavus [8] = assay: Antifungal activity against Aspergillus flavus NRRL 6541 at 25 ug/disk by disk diffusion method; assay type: functional, organism-based
Fusarium verticillioides [9] = assay: Antifungal activity against Fusarium verticillioides NRRL 25457 at 25 ug/disk by disk diffusion method; assay type: functional, organism-based
Candida albicans [10] = assay: Antifungal activity against Candida albicans ATCC 14053 at 25 ug/disk by disk diffusion method; assay type: functional, organism-based

Compound	zone of inhibition at 200 µg/disc (Staphylococcus aureus [1]) [mm]	inhibition zone (IZ) (Candida albicans [2])	zone of inhibition at 200 µg/disc (Bacillus subtilis [5]) [mm]	inhibition zone (IZ) (Aspergillus flavus [3])	inhibition zone (IZ) (Fusarium verticillioides [4])	further results
C=C1CC[C@H]2[C@](C)(CO)CCC[C@]2(C)[C@H]1C[C@@]12O[C@@H]1C(=O)[C@]1(CO)O[C@@H]1C2=O	32	inactive	32			zone of inhibition at 200 µg/disc (Aspergillus flavus [3]; read-out: IZ): 20 mm; zone of inhibition at 200 µg/disc (Fusarium verticillioides [4]; read-out: IZ): 20 mm
C[C@@]1(CO)CCC[C@]2(C)[C@H]3C[C@@]45O[C@@H]4C(=O)[C@]4(CO)O[C@@H]4[C@]5(O)CC3=CC[C@@H]12 [HYMENOPSIN B]	21	inactive	21	inactive	inactive	
C[C@@]1(CO)CCC[C@]2(C)[C@H]3C[C@@]45O[C@@H]4[C@H](O)[C@]4(CO)O[C@@H]4[C@]5(O)CC3=CC[C@@H]12		inactive		inactive	inactive	inhibition zone (IZ) (Staphylococcus aureus [1]): inactive; inhibition zone (IZ) (Bacillus subtilis [5]): inactive
GENTAMICIN SULFATE		inactive				inhibition zone (IZ) (Staphylococcus aureus [6]): 25 mm; inhibition zone (IZ) (Bacillus subtilis [7]): 25 mm
NYSTATIN						inhibition zone (IZ) (Aspergillus flavus [8]): Active; inhibition zone (IZ) (Fusarium verticillioides [9]): Active; inhibition zone (IZ) (Candida albicans [10]): Active
